Compounds with a hit are over-represented: about 5.1% of the library has one in this group of screens.
NF-kB neuron act = activators of NF-kB expression in neurons, primary screen, cell-based, HTS. human neuronal cells, NF-kB reporter expression; stronger effect = higher value. fold change at 12.5 µM. hit rate 1.6% among 190,000. AID 1239, 2008; in the data active = fold change above about 3.3
APP 5'UTR act = activators of APP 5'UTR luciferase reporter, primary screen, SH-SY5Y cells. hit rate 1% among 190,000. AID 1276, 2008. activation, % at 2 µM. SH-SY5Y APP 5'UTR luciferase reporter, luminescence; zero percent = DMSO vehicle wells;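 active = activation above a set limit, based on mean plus 3 SD of controls, cut at about 140% in these data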
STAT3 blocker = IL-6 driven STAT3 reporter inhibitors, primary screen, U3A cells, luciferase, luminescence, MLSCN library; inhibition, % at 5.5 µM; hit rate 0.89% among 190,000; AID 862, 2007; IL-6 STAT3-luciferase reporter; host cell line lacks STAT1;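 active = inhibition above the mean inhibition across all screened compounds plus 3 SD, cut at about 44% in these data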
STAT1 act = STAT1 signaling activators, primary screen, cell-based, HTS, luciferase reporter; hit rate 2.6% among 200,000; activation (% of control), % at 5.5 µM; NIH 3T3 STAT1-luciferase reporter, IFN-gamma, luminescence; 100% = IFN-gamma alone, no compound; AID 932, 2007;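 active = activation above the screen-wide mean activation plus 3 SD, cut at about 130% in these data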
STAT3 act = IL-6 driven STAT3 reporter potentiators, primary screen, U3A cells, luciferase, luminescence, MLSCN library | hit rate 0.91% among 190,000 | activation (% of control), % at 5.6 µM | IL-6 STAT3-luciferase reporter; 100% = signal with IL-6 EC80 alone;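 active = activation above the screen-wide mean of compound activation plus 3 SD, cut at about 130% in these data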
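Test system: Human STAT1-deficient U3A cells with stable STAT3-luciferase reporter | Also added: Interleukin-6, 33 ng/mL | Timing: Compound pre-incubation 1 h before IL-6, then 6 h stimulation at 37 °C | Technique: Luciferase reporter luminescence | Read-out: Percent of IL-6-only median luminescence | Benchmarks: IL-6-only wells as 100% reference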
STAT1 blocker = STAT1 signaling inhibitors, primary screen, cell-based, HTS, luciferase reporter | NIH 3T3 STAT1-luciferase reporter, IFN-gamma, luminescence | inhibition, % at 5.5 µM | hit rate 0.35% among 200,000 | AID 920, 2007;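 active = inhibition above a set limit, the mean inhibition across all tested compounds plus 3 SD, cut at about 34% in these data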
STAT1 activ conf = STAT1 signaling activators, confirmation, cell-based, HTS, luciferase reporter | shares compounds with STAT1 act | NIH 3T3 STAT1-luciferase reporter, IFN-gamma potentiation, luminescence; 100% = IFN-gamma EC80 alone, no compound | activation (% of control), % at 5.7 µM | hit rate 97% among 1,200;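 active = activation above a set limit carried over from the earlier primary STAT1 screen, cut at about 140% in these data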
NFkB act = NF-kB reporter activators, TNF-alpha stimulated, counter-screen for STAT1 activator project, cell-based, HEK293T, luciferase luminescence. shares compounds with STAT1 act. 100% = TNF-alpha with vehicle only. activation (% of control), % at 5.7 µM. hit rate 43% among 1,200;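 active = activation above the mean of solvent-only control wells plus 3 SD, set per campaign, cut at about 130% in these data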;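 note: TNF-alpha given at a submaximal dose yielding about 80% of full reporter signal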
STAT3 act 2 = STAT3 reporter activation by STAT1 hits, confirmation, counter-screen for STAT1 activator project, U3A cells, luciferase, luminescence; hit rate 46% among 1,200; IL-6; cells lack STAT1; 100 = IL-6 alone, no compound effect; activation (% of control), % at 5.7 µM; shares compounds with STAT1 act;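 active = activation above the solvent-only control well mean plus 3 SD, set per plate batch, cut at about 110% in these data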;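 note: higher means more STAT3 reporter activation so hits are non-selective activators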
Numbers stand for hits; i = inactive; nt = no result given.

SMILES | NF-kB neuron act | APP 5'UTR act | STAT3 blocker | STAT1 act | STAT3 act | STAT1 blocker | STAT1 activ conf | NFkB act | STAT3 act 2
O=C(Nc1cc([N+](=O)[O-])ccc1Cl)C1CC1 | i | i | i | i | i | i | nt | nt | nt
CN(C(=O)CCCN1C(=O)c2cccc3cccc(c23)C1=O)c1ccccc1 | i | i | i | i | i | i | nt | nt | nt
CC(C)(C)n1ncc2c(=O)n(CC(=O)OCc3ccccc3)cnc21 | i | i | i | i | i | i | nt | nt | nt
COc1cccc(-c2c[nH]c(=O)[nH]c2=O)c1 | i | i | i | i | i | i | nt | nt | nt
Cc1ccc(NC(=S)c2ccc(N(C)C)cc2)cc1 | 3.5 | 150 | i | 170 | i | i | 201 | i | i
CS(=O)(=O)Nc1ccccc1C(=O)Nc1ccc2c(c1)OCCO2 | i | i | i | i | i | i | nt | nt | nt
Cc1ccc(C(=O)Nc2nc3c(s2)CCCC3)o1 | 7.26 | 166.4 | i | 155.0 | i | i | 208.7 | i | i
Clc1ccccc1OCc1nc(-c2ccccn2)no1 | 6.5 | 171 | i | 168 | i | i | 225 | i | i
Cc1ccc(/C=N/c2sc3c(c2C#N)CCC3)o1 | i | i | i | 166.7 | i | i | 188.1 | 135.3 | i
C/C(=N\Nc1ccccn1)c1ccc(C(C)C)cc1 | i | i | i | i | i | i | nt | nt | nt
Clc1ccc(-c2cn3c(n2)-c2ccccc2C3)cc1Cl | 9.7 | 166 | i | 196 | i | i | 258 | 134 | 135
COc1cccc(-c2cc(C(=O)N3CCCCC3C)no2)c1 (centres undefined) | 3.6 | i | i | 154 | i | i | 181 | 134 | 123
CN(C)c1ccc(N=C/C=C2/N(C)c3ccccc3C2(C)C)cc1 | i | 163.7 | i | 172.7 | i | i | i | i | i
COC(=O)C1=NN(C(C)(C)CC(C)=O)C2C(=O)N(C3CCCCC3)C(=O)C12 (centres undefined) | i | i | i | i | i | i | nt | nt | nt
N/C(=N\OC(=O)COc1ccc(Br)cc1Cl)c1ccncc1 | 4.4 | 140 | i | 178 | i | i | 193 | 144 | 118
CSc1ccc(/C=N/NC(=O)c2sccc2C)cc1 | 4.1 | 219 | i | 192 | i | i | 249 | i | i
Cn1ccnc1C1CCCCN1C(=O)c1cc(COc2ccc(F)cc2Cl)on1 (centres undefined) | i | i | i | i | i | i | nt | nt | nt
COc1cc(OC)c(OC)cc1/C=C/c1cc(C(F)(F)F)[nH]c(=O)n1 | i | i | i | i | i | i | nt | nt | nt
CCOc1ccc(/C=N/Nc2ccccn2)cc1OC | i | i | i | 155.0 | i | i | 153.5 | i | i
COc1ccc2c(c1)CCc1c(C(=O)NCCN3CCOCC3)noc1-2 | i | i | i | i | i | i | nt | nt | nt
O=C(CCc1nnc(CCCc2ccccc2)o1)N1CCCCCC1 | i | i | i | 153.4 | i | i | 142.4 | i | i
Cn1c(SCc2ccccn2)nnc1-c1cnccn1 | i | i | i | i | i | i | nt | nt | nt
Nc1ccc(-c2nc3ccc([N+](=O)[O-])cc3[nH]2)cc1 | 7.1 | i | i | 182 | i | i | 233 | 147 | 120
CSc1nnc(C)c(=O)n1COC(=O)c1ccc(S(=O)(=O)N2CCCC2)cc1 | i | i | i | i | i | i | nt | nt | nt
CC1CCc2nc(/C(C#N)=C/c3ccncc3)sc2C1 (centres undefined) | i | i | i | 151.7 | i | i | 159.5 | i | i
SMILES | NF-kB neuron act | APP 5'UTR act | STAT3 blocker | STAT1 act | STAT3 act | STAT1 blocker | STAT1 activ conf | NFkB act | STAT3 act 2
Cc1ccc(NC(=O)CCn2cccc2)cc1Cl | i | i | i | i | i | i | nt | nt | nt
CCn1cc(C(=O)Nc2ccc(-n3cnnn3)c(OC)c2)c(=O)c2ccc(C)nc21 | i | i | i | i | i | i | nt | nt | nt
O=C(O)CCC(=O)Nc1ccc(N=Nc2ccccc2)cc1 | i | i | i | i | i | i | nt | nt | nt
COc1cccc(N/C=C/C(=O)c2ccc(Cl)cc2)c1 | 6.4 | 198 | i | 180 | i | i | 239 | i | i
C/C(N)=C(/C#N)C(=O)COC(=O)c1cc(C)n(-c2ccc(F)cc2)c1C | i | i | i | 154 | i | i | 173 | i | 153
c1ccc2c(c1)oc1c(Nc3ccc(CN4CCOCC4)cc3)ncnc12 | i | 187 | i | 158 | i | i | 207 | 135 | 115
CCCC(=O)OCC(=O)Nc1ccc(N=Nc2ccccc2)cc1 | 4.71 | i | i | 155.3 | i | i | 189.0 | 137.4 | 116.9
C=CCNC(=S)NNC(=O)COc1ccc2cc(Br)ccc2c1 | 3.4 | i | i | 152 | i | i | 152 | i | i
COc1cccc(NC(=O)Nc2ccc(CC(=O)O)cc2)c1 | i | i | i | i | i | i | nt | nt | nt
CC1=C(C(=O)Nc2ccccc2)C(c2sccc2C)n2nnnc2N1 (centres undefined) | i | i | i | i | i | i | nt | nt | nt
CC(=O)Oc1ccc(/C=N/NC(=S)Nc2ccccc2)cc1 | 5.3 | i | i | 160 | i | i | 209 | i | i
CC(=O)NC1C(=O)N=C(SCc2ccccc2)NC1=O (centres undefined) | i | i | i | i | i | i | nt | nt | nt
N#Cc1cc([N+](=O)[O-])ccc1NC(=O)COC(=O)C12CC3CC(CC(C3)C1)C2 | nt | i | i | i | i | i | nt | nt | nt
CCc1cc(CNC(=O)CCc2nnc(CCCc3ccccc3)o2)on1 | 3.4 | i | i | 158.0 | i | i | 168.1 | i | 115.1
CCc1ccc(C2=NN(C(C)=O)C(c3ccco3)C2)cc1 (centres undefined) | 4.7 | 144 | i | 160 | i | i | 178 | i | 123
O=C(O)CC/C(=N/NC(=O)c1cccs1)c1ccccc1 | i | i | i | 156.6 | i | i | 134.5 | i | i
Cc1cc(OCCCCNC(C)C)cc(C(C)C)c1 | i | i | i | i | i | i | nt | nt | nt
O=[N+]([O-])c1ccc2cn(-c3ccccc3)nc2c1 | i | 141 | i | 152 | i | i | 196 | 135 | i
Cc1ccn2c(c1)nc(=S)n2C(=O)c1ccccc1 | i | 189.3 | i | 283.3 | i | i | 517.8 | 184.7 | 137.9
Cc1cccc(NC(=O)Nc2cc(C)cc(C)n2)c1 | i | 173 | i | 169 | i | i | 193 | i | i
O=C(Cn1c(NCCO)nc2ccccc21)NCC1CCCO1 (centres undefined) | i | i | i | i | i | i | nt | nt | nt
